Laboratory results from ChEMBL document CHEMBL1153764, “A facile one-pot green synthesis and antibacterial activity of 2-amino-4H-pyrans and 2-amino-5-oxo-5,6,7,8-tetrahydro-4H-chromenes” (2009).
≈ marks a conversion by molar mass, not a printed value.

Key:
Type in all cases: functional
Pseudomonas putida [1] = assay: Antibacterial activity against Pseudomonas putida MTCC 1072 after 12 to 16 hrs
How it was run: (§1)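 Tube broth dilution MIC. Tubes were inoculated with the bacterial strain and incubated 12–16 h. Growth was scored visually: a turbid tube means growth, a clear tube means no growth. MIC is the lowest concentration with no growth.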

Escherichia coli [2] = assay: Antibacterial activity against Escherichia coli MTCC 41 after 12 to 16 hrs; how it was run: as §1
Escherichia coli [3] = assay: Antibacterial activity against Escherichia coli MTCC 41 at 128 ug/ml after 16 hrs by disc diffusion method; conditions: MTCC 41, 16 h, read-out: IZ
How it was run: (§2)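 Disc diffusion zone-of-inhibition assay. The bacterial isolate was spread evenly over the surface of an agar plate. A filter disc loaded with a known amount of compound was placed on the surface, and the compound diffused into the surrounding agar. Plates were incubated 16 h until a bacterial lawn formed, and the zone of inhibition around the disc was then assessed.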

Escherichia coli [4] = assay: Antibacterial activity against Escherichia coli MTCC 41 at 64 ug/ml after 16 hrs by disc diffusion method; conditions: MTCC 41, 16 h, read-out: IZ; how it was run: as §2
Staphylococcus aureus [5] = assay: Antibacterial activity against Staphylococcus aureus MTCC 1144 after 12 to 16 hrs; how it was run: as §1
Staphylococcus aureus [6] = assay: Antibacterial activity against Staphylococcus aureus MTCC 1144 at 128 ug/ml after 16 hrs by disc diffusion method; conditions: MTCC 1144, 16 h, read-out: IZ; how it was run: as §2
Staphylococcus aureus [7] = assay: Antibacterial activity against Staphylococcus aureus MTCC 1144 at 64 ug/ml after 16 hrs by disc diffusion method; conditions: MTCC 1144, 16 h, read-out: IZ; how it was run: as §2
Pseudomonas putida [8] = assay: Antibacterial activity against Pseudomonas putida MTCC 1072 at 128 ug/ml after 16 hrs by disc diffusion method; conditions: MTCC 1072, 16 h, read-out: IZ; how it was run: as §2
Pseudomonas putida [9] = assay: Antibacterial activity against Pseudomonas putida MTCC 1072 at 64 ug/ml after 16 hrs by disc diffusion method; conditions: MTCC 1072, 16 h, read-out: IZ; how it was run: as §2

| SMILES | MIC (Pseudomonas putida [1]) [µg/mL] | MIC (Escherichia coli [2]) [µg/mL] | MIC (Staphylococcus aureus [5]) [µg/mL] | zone of inhibition at 128 µg/mL (Escherichia coli [3]) [mm] | zone of inhibition at 64 µg/mL (Escherichia coli [4]) [mm] | zone of inhibition at 128 µg/mL (Staphylococcus aureus [6]) [mm] | zone of inhibition at 64 µg/mL (Staphylococcus aureus [7]) [mm] | zone of inhibition at 128 µg/mL (Pseudomonas putida [8]) [mm] | zone of inhibition at 64 µg/mL (Pseudomonas putida [9]) [mm] |
| --- | --- | --- | --- | --- | --- | --- | --- | --- | --- |
| CC1(C)CC(=O)C2=C(C1)OC(N)=C(C#N)C2c1ccc(Cl)cc1 (stereo not drawn) | 128 (≈ 389 µM) | 128 (≈ 389 µM) | 128 (≈ 389 µM) | > 3 | > 2 | > 3 | > 2 | > 3 | > 2 |
| CC1(C)CC(=O)C2=C(C1)OC(N)=C(C#N)C2c1cccc(O)c1 (stereo not drawn) | 64 (≈ 206 µM) | 128 (≈ 412 µM) | > 128 | > 3 | > 2 | > 2 | > 2 | > 3 | > 3 |
| CC1(C)CC(=O)C2=C(C1)OC(N)=C(C#N)C2c1ccccc1 (stereo not drawn) | > 128 | > 128 | > 128 | > 2 | < 1 | < 1 | < 1 | > 2 | > 2 |
| COc1ccc(C2C(C#N)=C(N)OC3=C2C(=O)CC(C)(C)C3)cc1 (stereo not drawn) | 128 (≈ 395 µM) | 64 (≈ 197 µM) | > 128 | > 3 | > 3 | > 2 | > 2 | > 3 | > 2 |
| CC1(C)CC(=O)C2=C(C1)OC(N)=C(C#N)C2c1cccc([N+](=O)[O-])c1 (stereo not drawn) | 128 (≈ 377 µM) | 128 (≈ 377 µM) | 128 (≈ 377 µM) | > 3 | < 1 | > 3 | > 2 | > 3 | < 1 |
| CC1(C)CC(=O)C2=C(C1)OC(N)=C(C#N)C2c1ccc([N+](=O)[O-])cc1 (stereo not drawn) | 128 (≈ 377 µM) | 64 (≈ 189 µM) | 64 (≈ 189 µM) | > 3 | > 3 | > 3 | > 3 | > 3 | < 1 |
| CC1(C)S[C@@H]2[C@H](NC(=O)[C@H](N)c3ccccc3)C(=O)N2[C@H]1C(=O)O [AMPICILLIN] | > 256 | 16 (≈ 45.8 µM) |  | > 5 | > 5 | > 5 | > 5 | 0 | 0 |

Now from value to compound, other results behind:

| MIC (Pseudomonas putida [1]) [µg/mL] | MIC (Escherichia coli [2]) [µg/mL] | MIC (Staphylococcus aureus [5]) [µg/mL] | SMILES | zone of inhibition at 128 µg/mL (Escherichia coli [3]) [mm] | zone of inhibition at 64 µg/mL (Escherichia coli [4]) [mm] | zone of inhibition at 128 µg/mL (Staphylococcus aureus [6]) [mm] | zone of inhibition at 64 µg/mL (Staphylococcus aureus [7]) [mm] | zone of inhibition at 128 µg/mL (Pseudomonas putida [8]) [mm] | zone of inhibition at 64 µg/mL (Pseudomonas putida [9]) [mm] |
| --- | --- | --- | --- | --- | --- | --- | --- | --- | --- |
| > 128 | > 128 | > 128 | CCOC(=O)C1=C(C)OC(N)=C(C#N)C1c1ccc([N+](=O)[O-])cc1 (stereo not drawn) | < 1 | < 1 | < 1 | < 1 | < 1 | < 1 |
| 128 (≈ 415 µM) | > 128 | > 128 | Cc1ccc(C2C(C#N)=C(N)OC3=C2C(=O)CC(C)(C)C3)cc1 (stereo not drawn) | > 2 | > 2 | > 2 | > 2 | > 3 | > 2 |
| > 128 | > 128 | > 128 | CCOC(=O)C1=C(C)OC(N)=C(C#N)C1c1cccc([N+](=O)[O-])c1 (stereo not drawn) | < 1 | < 1 | < 1 | < 1 | < 1 | < 1 |
| 128 (≈ 450 µM) | 64 (≈ 225 µM) | 128 (≈ 450 µM) | CCOC(=O)C1=C(C)OC(N)=C(C#N)C1c1ccccc1 (stereo not drawn) | > 3 | > 3 | > 3 | < 1 | > 3 | < 1 |
| 128 (≈ 402 µM) | 128 (≈ 402 µM) | 128 (≈ 402 µM) | CCOC(=O)C1=C(C)OC(N)=C(C#N)C1c1cccc(Cl)c1 (stereo not drawn) | > 3 | < 1 | > 3 | < 1 | > 3 | < 1 |
| > 128 | > 128 | > 128 | CCOC(=O)C1=C(C)OC(N)=C(C#N)C1c1ccc(Cl)cc1 (stereo not drawn) | < 1 | < 1 | < 1 | < 1 | < 1 | < 1 |
| > 128 | > 128 | > 128 | CCOC(=O)C1=C(C)OC(N)=C(C#N)C1c1ccc(C)cc1 (stereo not drawn) | < 1 | < 1 | < 1 | < 1 | < 1 | < 1 |
| 128 (≈ 426 µM) | > 128 | > 128 | CCOC(=O)C1=C(C)OC(N)=C(C#N)C1c1cccc(O)c1 (stereo not drawn) | < 1 | < 1 | < 1 | < 1 | > 3 | < 1 |
| 128 (≈ 407 µM) | 128 (≈ 407 µM) | 128 (≈ 407 µM) | CCOC(=O)C1=C(C)OC(N)=C(C#N)C1c1ccc(OC)cc1 (stereo not drawn) | > 3 | < 1 | > 3 | < 1 | > 3 | < 1 |
